In the library only some 2.8% were active in any assay of this set; here they are far more common.
pPAFAH inh: pPAFAH (human) enzyme inhibition; Q13093; recombinant pPAFAH, FP-rhodamine probe fluorescence polarization; inhibition, % at 3.39 µM; 330,000 compounds, 1.5% hits; AID 463082;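 active = inhibition above the mean inhibition across the screen plus 3 SD, cut at about 25% in these data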;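 note: inhibitors block binding of the rhodamine activity-based probe so polarization drops; 0% = enzyme with DMSO and 100% = wells lacking pPAFAH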
Target sequence (Q13093 whole entry, looked up): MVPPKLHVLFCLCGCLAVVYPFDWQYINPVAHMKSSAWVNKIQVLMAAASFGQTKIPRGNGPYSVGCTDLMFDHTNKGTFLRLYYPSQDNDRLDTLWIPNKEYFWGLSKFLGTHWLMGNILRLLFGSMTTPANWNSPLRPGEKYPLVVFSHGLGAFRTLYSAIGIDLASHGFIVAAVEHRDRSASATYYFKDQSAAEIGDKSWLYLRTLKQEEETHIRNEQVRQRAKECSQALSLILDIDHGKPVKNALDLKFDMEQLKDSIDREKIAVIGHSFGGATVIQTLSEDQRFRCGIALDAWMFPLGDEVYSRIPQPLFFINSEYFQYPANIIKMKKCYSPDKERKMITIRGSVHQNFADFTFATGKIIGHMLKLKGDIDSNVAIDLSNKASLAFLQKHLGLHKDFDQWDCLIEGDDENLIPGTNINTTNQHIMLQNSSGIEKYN
PAFAH1B2 inh: PAFAH1B2 (human) inhibition. recombinant PAFAH1B2, FP-rhodamine activity probe, fluorescence polarization. inhibition, % at 3.39 µM. 340,000 compounds, 1.2% hits. AID 492953;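 active = inhibition above the mean of all tested compounds plus 3 SD, cut at about 24% in these data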;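 note: 0% = enzyme with DMSO and 100% = wells lacking PAFAH1B2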
ASAP1 GAP inh: inhibitors of human ASAP1 ArfGAP activity; AID 624377; ASAP1-stimulated ARF1 GTP hydrolysis, GDP FP detection; Q9ULH1; 360,000 compounds, 0.19% hits; inhibition, % at 16.5 µM; in the data active = inhibition above about 25%;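 note: 0% = vehicle with enzyme and substrate and 100% = no enzyme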
ARFGAP1 inh: inhibitors of rat ARFGAP1. Q62848. Arfgap1-stimulated ARF1 GTP hydrolysis, GDP FP detection. inhibition, % at 16.5 µM. 360,000 compounds, 0.26% hits;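 active = inhibition above a per-plate limit, mean inhibition of low control wells plus 3 SD, cut at about 25% in these data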;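 note: 0% = DMSO wells with enzyme and 100% = wells lacking Arfgap1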
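System: truncated rat Arfgap1 GAP domain / Medium: HEPES-based buffer, pH 7.5 / Also added: N-terminally truncated human ARF1-GTP substrate / Incubation: enzyme reaction 120 min at 25 °C after 20 min preincubation / Measured by: FP of antibody-bound GDP Alexa 633 tracer, ex 620/em 688 nm / Replicates: singlicate, each compound tested once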
PAFAH2 inh: inhibitors of human PAFAH2. recombinant PAFAH2, FP-rhodamine activity probe, fluorescence polarization. 340,000 compounds, 0.99% hits. inhibition, % at 3.39 µM. Q99487;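 active = inhibition above the mean over all tested compounds plus 3 SD, cut at about 30% in these data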;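 note: inhibitors block probe labeling of enzyme so polarization drops; 0% = enzyme with DMSO and 100% = wells lacking PAFAH2 protein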
PAFAH1B3 inh: blocks human PAF acetylhydrolase 1B catalytic subunit 3. Q15102. AID 492972. 340,000 compounds, 0.28% hits. recombinant PAFAH1B3, FP-rhodamine probe, fluorescence polarization. inhibition, % at 3.39 µM;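 active = inhibition above the screen-wide average of all tested compounds plus 3 SD, cut at about 25% in these data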;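 note: 0% = enzyme with DMSO only and 100% = wells lacking PAFAH1B3 protein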
ARFGAP1 inh conf: confirmation of rat ARFGAP1 inhibitors; shares compounds with ARFGAP1 inh; ARFGAP1-stimulated ARF1 GTP hydrolysis, GDP tracer FP; inhibition, % at 16.5 µM; 890 compounds, 30% hits;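 active = average inhibition over triplicates above the hit cutoff set in the earlier primary screen, cut at about 25% in these data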;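 note: 0% = Arfgap1 plus ARF1-GTP with DMSO and 100% = wells lacking Arfgap1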
Starred values were filed as active, the others as inactive; nt = no result shown; + = active, no number.

SMILES	pPAFAH inh	PAFAH1B2 inh	ASAP1 GAP inh	ARFGAP1 inh	PAFAH2 inh	PAFAH1B3 inh	ARFGAP1 inh conf
O=C(O)CCC(=O)N1CCc2cc(S(=O)(=O)N3CCCCC3)ccc21	4	3	nt	nt	11	7	nt
COc1ccc(-c2cc(=O)c3c(O)cc(O)cc3o2)cc1	4	-2	16	13	1	13	nt
COc1ccc(-c2c(-c3ccc(OCC(=O)NN)cc3O)n[nH]c2C(F)(F)F)cc1	-1	-2	25	32*	-9	-10	24
COc1cc(/C=C2/C(=O)NN(c3ccc(F)cc3)C2=O)cc(Cl)c1O	4	7	-11	12	-2	0	nt
COc1ccccc1OCC(=O)NCC1CCCN(C(=O)c2ccccc2C(C)=O)C1 (centres undefined)	2	-2	-6	28*	1	7	-3
CCC(C)C(=O)Nc1cc(OC)c(OC)cc1C(=O)O (centres undefined)	2	-4	-4	28*	4	4	7
O=Cc1nc(-c2ccccc2Cl)n2ccccc12	3	1	4	-5	-2	5	nt
COc1ccccc1C(=O)NCCC(=O)Nc1ccc(S(=O)(=O)N2CCCC(C)C2)cc1 (centres undefined)	0	0	-1	28*	4	6	3
COc1ccc(/C=C2\Oc3cc(OCC(=O)N4CCC[C@H]4C(=O)O)ccc3C2=O)c(OC)c1OC	1	-5	5	26*	-10	10	17
CC1(C(=O)Nc2cccc(C(F)(F)F)c2)Cc2c(-c3cccc(C(F)(F)F)c3)ccnc2O1 (centres undefined)	nt	nt	4	34*	nt	nt	11
Cc1c(C(=O)Nc2ccc(-n3cnnn3)cc2)oc2ccccc12	-12	-16	24	26*	-20	-18	47*
Cn1ccc2c(-c3cccc4ccccc34)cc3c(c21)C1CCC3C1 (centres undefined)	nt	nt	0	12	nt	nt	nt
CCc1ccc(OCC(=O)OCC(=O)NC2CCCC(C)C2C)cc1 (centres undefined)	8	7	-2	6	7	10	nt
CCOC(=O)Cc1csc(N/C(=N/S(=O)(=O)c2ccc(F)cc2F)c2ccccc2)n1	-2	5	13	+	-10	3	5
COc1ccc2cc(C(=O)Nc3ccc(S(N)(=O)=O)cc3)sc(=O)c2c1OC	-1	-7	18	25*	-32	-8	21
COc1cc(Cl)c(C)cc1NC(=O)CSc1ccccc1	7	2	9	-1	-2	0	nt
Cc1cc(-c2cc(NC=O)c3ncc(-c4cccc(C(=O)NCCN(C)C)c4)n3c2)cc(C)c1O	nt	nt	14	27*	nt	nt	58*
COc1ccc(OC)c(NC(=O)C2(C)CCN2Cc2ccccc2Cl)c1 (centres undefined)	nt	nt	-7	25*	nt	nt	6
CCOc1ccc(-c2[nH]ncc2-c2ccccc2)c(O)c1	5	4	14	25*	10	3	6
O=C1CCCN1CCCNc1ncccc1[N+](=O)[O-]	4	7	-4	-8	-2	1	nt
c1coc(-c2cc3nc(NC4CCCCC4)ccn3n2)c1	nt	nt	3	21	nt	nt	nt
COc1ccc(C(=O)Cn2cnc3ccc(Cl)cc3c2=O)cc1F	-2	0	-13	-13	-10	6	nt
COc1ccc(CCN2C(=O)NC(NC(=O)CC(C)C)(C(F)(F)F)C2=O)cc1OC (centres undefined)	2	-1	-14	28*	-4	7	-3
Clc1cccc(CN2CCN(Cc3ccco3)CC2)c1	3	1	2	25*	-3	5	-5
COc1cc(C#Cc2c(-c3cncn3C)n(C)c3ccc(-c4ccc5cc[nH]c5c4)cc23)cc(OC)c1	17	7	21	32*	-4	-1	21
CN(C)S(=O)(=O)Nc1ccc2c(c1)Cc1ccccc1-2	7	6	-12	28*	5	0	-6

High-throughput results as filed in PubChem BioAssay.
